STEP inh = STEP phosphatase inhibitors, primary screen, biochemical, fluorescence intensity, uHTS. Tyrosine-protein phosphatase non-receptor type 5 (Homo sapiens), P54829. inhibition, % at 20 µM. recombinant STEP, OMFP fluorogenic substrate. AID 588621, 2011. 0.25% of 360,000 active;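 active = inhibition at 20 µM, scaled per plate between control wells, above about 37%, limit read from the data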;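 also: 0% = DMSO with enzyme and substrate and 100% = substrate only without enzyme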
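Assay system: isolated STEP enzyme. Buffer or medium: pH 6.0 Bis-Tris with DTT and Tween 20. Also added: fluorogenic phosphatase substrate OMFP at 25 µM final. Dosing: 20 µM, 1% DMSO. Timing: 20 min reaction, room temperature, in the dark. Measured by: fluorescence intensity, excitation 480 nm, emission 540 nm. Evaluation: normalized % inhibition.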
SUMO1 PPI mod = modulators of SUMO1 protein-protein interactions, primary screen, biochemical, uHTS. 0.33% of 360,000 active. Small ubiquitin-related modifier 1 (Homo sapiens), P63165. inhibition, % at 20 µM. SUMO1 binding to a labelled peptide, TR-FRET, 1 h; in the data active = inhibition above about 37%
DNMT1 inh = human DNMT1 methyltransferase inhibitors, primary screen, biochemical, molecular beacon, fluorescence, HinP1I cleavage, uHTS. DNA (cytosine-5)-methyltransferase 1 (Homo sapiens), P26358. inhibition (reported as % activation of signal), % at 10 µM. 0.83% of 360,000 active. AID 588458, 2011; in the data active = inhibition above about 50%
Target sequence (P26358 504-1616 limits assumed): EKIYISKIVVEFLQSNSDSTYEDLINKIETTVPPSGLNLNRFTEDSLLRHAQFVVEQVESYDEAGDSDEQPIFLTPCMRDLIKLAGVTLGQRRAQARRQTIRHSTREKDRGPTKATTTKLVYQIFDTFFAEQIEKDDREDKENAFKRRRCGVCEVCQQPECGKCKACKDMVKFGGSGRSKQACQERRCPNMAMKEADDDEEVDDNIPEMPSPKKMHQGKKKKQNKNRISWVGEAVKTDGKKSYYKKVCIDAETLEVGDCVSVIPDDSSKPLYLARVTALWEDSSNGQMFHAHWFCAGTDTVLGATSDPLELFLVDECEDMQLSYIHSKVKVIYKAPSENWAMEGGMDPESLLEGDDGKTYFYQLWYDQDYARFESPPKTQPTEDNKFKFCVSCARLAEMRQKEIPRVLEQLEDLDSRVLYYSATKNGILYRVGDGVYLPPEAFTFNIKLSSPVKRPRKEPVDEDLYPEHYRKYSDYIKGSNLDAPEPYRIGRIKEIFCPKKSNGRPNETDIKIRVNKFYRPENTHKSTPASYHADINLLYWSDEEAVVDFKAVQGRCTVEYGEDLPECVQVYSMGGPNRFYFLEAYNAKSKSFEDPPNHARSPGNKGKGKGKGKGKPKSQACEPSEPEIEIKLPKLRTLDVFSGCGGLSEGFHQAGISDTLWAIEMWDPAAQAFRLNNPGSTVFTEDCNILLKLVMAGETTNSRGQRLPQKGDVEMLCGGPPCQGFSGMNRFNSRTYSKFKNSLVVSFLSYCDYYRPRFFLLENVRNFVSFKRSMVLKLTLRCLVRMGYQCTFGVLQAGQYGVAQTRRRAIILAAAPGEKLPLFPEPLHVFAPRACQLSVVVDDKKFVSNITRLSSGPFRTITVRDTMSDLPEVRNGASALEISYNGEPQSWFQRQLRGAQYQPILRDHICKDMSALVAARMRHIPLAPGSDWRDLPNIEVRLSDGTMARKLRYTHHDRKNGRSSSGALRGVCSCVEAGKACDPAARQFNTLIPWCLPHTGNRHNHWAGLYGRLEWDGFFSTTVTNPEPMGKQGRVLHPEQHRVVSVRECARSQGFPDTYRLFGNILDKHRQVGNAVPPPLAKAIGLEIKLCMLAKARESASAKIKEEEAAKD
LMPTP block = LMPTP phosphatase inhibitors, primary screen, biochemical, fluorescence intensity, uHTS | Low molecular weight phosphotyrosine protein phosphatase (Homo sapiens), P24666 | recombinant LMPTP-A, OMFP fluorogenic substrate | inhibition, % at 20 µM | 0.22% of 360,000 active | AID 651560, 2012;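 active = compounds that cut the enzyme signal by at least half of the control window in the single-dose screen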;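 also: plate controls were DMSO wells with enzyme plus substrate for no effect and substrate without enzyme for full effect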
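Assay system: LMPTP-A enzyme. Input: 0.625 nM LMPTP-A final. Probe or stimulus: 400 µM OMFP. Compound dosing: single 20 µM dose. Schedule: 50 min dark incubation at room temperature. Detection: fluorescence intensity of OMFP turnover product. Read-out: percent inhibition versus substrate-only and uninhibited controls. Benchmarks: no-enzyme low control, uninhibited high control.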
Scp-1 inhibitor = Scp-1 phosphatase inhibitors, primary screen, biochemical, colorimetric, uHTS. Carboxy-terminal domain RNA polymerase II polypeptide A small phosphatase 1 (Homo …. inhibition, % at 20 µM. 0.88% of 340,000 active. Recombinant Scp1, phosphopeptide, malachite green phosphate absorbance;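 active = inhibition above about 50% at 20 µM, limit read from the data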;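 also: plate controls were DMSO wells with enzyme for no effect and wells lacking enzyme for full effect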
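Test system: SCP-1 phosphatase catalytic domain, residues 76-261 | Compound dosing: One concentration, 20 µM, with 1.0% DMSO | Schedule: 45 min room-temperature reaction, 5 min colour, 30 min stabiliser | Detection: Absorbance at 630 nm | Read-out basis: % inhibition of SCP-1 phosphate liberation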
Scp-1 conf = Scp-1 phosphatase inhibitors, retest, confirmation, biochemical, colorimetric, single concentration; shares compounds with Scp-1 inhibitor; recombinant SCP-1 catalytic domain, phosphate release, malachite green absorbance; inhibition, % at 20 µM; 61% of 2,500 active;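 also: plate controls were DMSO with enzyme for no effect and buffer wells lacking enzyme for full effect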
MG interference = colorimetric readout interference by compounds, confirmation, artefact control for Scp-1 inhibitor project, biochemical, single concentration. shares compounds with Scp-1 inhibitor. Colorimetric interference counterscreen, malachite green absorbance 630 nm. apparent inhibition (interference), % at 20 µM. 2,500 tested, under 10 active. AID 540313, 2011;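 also: compounds added after enzyme reaction finished so only phosphate colour detection is probed; plate controls were DMSO wells with completed Scp-1 reaction for no effect and substrate wells lacking enzyme for full effect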
Scp1 DSF = Scp-1 binding by thermal shift, confirmation, orthogonal assay for Scp-1 inhibitor project, biophysical, differential scanning fluorimetry. 25% of 1,500 active. shares compounds with Scp-1 inhibitor. Recombinant SCP1, Sypro Orange thermal shift Tm. thermal shift relative to vanadate control, % at 40 µM. AID 540329, 2011;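 active = substances whose mean melting-temperature shift, as a percentage of the reference inhibitor's shift, reaches about 5.3%, limit read from the data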;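 also: 0% = Tm of DMSO wells and 100% = Tm with sodium orthovanadate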
DNMT1 interf DR = spectral interference with molecular beacon fluorescence, dose response, artefact control for DNMT1 inhibitor project, biochemical, fluorescent molecular beacon. IC50, µM. 200 tested, under 10 active. AID 602382, 2012. spectral interference counter-screen. shares compounds with DNMT1 inh; call rule not given here
DNMT1 inh conf = DNMT1 methyltransferase inhibitor retest, confirmation, biochemical, molecular beacon, fluorescence, single concentration | AID 602385, 2012 | shares compounds with DNMT1 inh | DNMT1 molecular beacon HinP1I cleavage | 8% of 2,300 active | inhibition, % at 10 µM;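 active = average inhibition of at least 30% in the single-concentration confirmation test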
DNMT1 interf = shows spectral interference in the DNMT1 beacon assay; shares compounds with DNMT1 inh; DNMT1 molecular beacon spectral interference counterscreen, fluorescence 485/520; activation (fluorescence interference), % at 10 µM; 1% of 2,300 active;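 active = activation of at least 30% at 10 µM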;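 also: DNMT1 catalytic domain with a HinP1I cleavage step and a FAM/dabcyl DNA beacon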
* marks the source's active call; other numbers are inactive results; · = no result shown. Only some compounds are listed: those with a hit (about 1.7% of all), similar ones and a draw of the others.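 The calls were made as follows, unless noted: active = inhibition of at least 30% at 20 µM; inactive = the rest.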

SMILES	STEP inh	SUMO1 PPI mod	DNMT1 inh	LMPTP block	Scp-1 inhibitor	Scp-1 conf	MG interference	Scp1 DSF	DNMT1 inh conf	DNMT1 interf	others
CN1CC[C@]23c4c5ccc(O)c4OC2[C@H](O)C=CC3[C@H]1C5 (stereo partly specified)	0	-2	3	-1	2	·	·	·	·	·
COCc1c(CN)cnc(C)c1N	0	-1	-3	-3	0	·	·	·	·	·
O=C1NC(=O)N(CCc2ccc(F)cc2)C(=O)/C1=C/c1ccco1	48*	80*	98*	66*	92*	66*	-16	-1	5	0
O=[N+]([O-])c1cc(S(=O)(=O)c2ccc(O)c([N+](=O)[O-])c2)ccc1O	2	33	41	-3	56*	61*	-8	17*	·	·
CN1CCC(OC(=O)Cc2ccccc2)CC1	-2	-3	0	-1	-7	·	·	·	·	·
O=[N+]([O-])c1cccc(O)c1	-2	-14	0	-2	-3	·	·	·	·	·
Cc1cccc(C)c1-n1nnnc1C(c1cccs1)N1CCC2(CC1)C(=O)NCN2c1ccccc1 (stereo unspecified)	3	6	-8	5	·	·	·	·	·	·
CCc1ccc(N2C(=O)NC(=O)/C(=C/c3cccn3CCOc3ccc(C)cc3)C2=O)cc1	1	13	18	0	-10	·	·	·	·	·
Cc1ccc(S(=O)(=O)N2Cc3cc(-c4ccccc4)ccc3-n3nncc3C2)cc1	18	6	-11	3	·	·	·	·	·	·
CC(C)N1CCOC(c2ccc(O)c(O)c2)C1 (stereo unspecified)	-3	3	11	-2	·	·	·	·	·	·
COC(=O)C1=C(c2cccc(C#N)c2)C[C@@H]2CC[C@H]1N2C(=O)NCCO	2	3	6	-2	71*	2	-1	·	·	·
C[N+]1(CC(COCc2ccccc2)OC(=O)Cc2ccccc2)CCOCC1 (stereo unspecified)	-1	-4	11	-1	112*	89*	-4	-3	·	·
CC(C)[N+](C)(CCC(C(N)=O)(c1ccccc1)c1ccccc1)C(C)C	-1	1	3	-1	99*	91*	-7	-12	·	·
Cc1cc(/C=C2\C(=O)NC(=O)N(c3ccc(Cl)cc3)C2=O)c(C)n1-c1cccc(C(=O)O)c1	13	19	74*	1	52*	51*	-4	6.9*	6	0
CCOC(=O)C1(c2ccccc2)Oc2ccccc2C(c2ccc(OC)cc2)=C1C(=O)OC (stereo unspecified)	0	2	9	2	97*	1	-18	·	·	·

Bioassay records (PubChem BioAssay)
